Compound activity (PubChem BioAssay)
5-HT1A blocker = 5-HT1a (human) receptor antagonism | P08908 | inhibition, % at 10 µM | actives 0.68% (n = 62,000) | CHO 5-HT1a Ga15 NFAT-bla reporter, antagonist mode;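 active = inhibition above the mean of all tested compounds plus 3 SD, cut at about 43% in these data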;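 note: receptor stimulated by 5-CT agonist at 100 nM near EC80; beta-lactamase reporter measured by ratiometric fluorescence of a cleavable substrate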
Target sequence (P08908 whole entry, looked up): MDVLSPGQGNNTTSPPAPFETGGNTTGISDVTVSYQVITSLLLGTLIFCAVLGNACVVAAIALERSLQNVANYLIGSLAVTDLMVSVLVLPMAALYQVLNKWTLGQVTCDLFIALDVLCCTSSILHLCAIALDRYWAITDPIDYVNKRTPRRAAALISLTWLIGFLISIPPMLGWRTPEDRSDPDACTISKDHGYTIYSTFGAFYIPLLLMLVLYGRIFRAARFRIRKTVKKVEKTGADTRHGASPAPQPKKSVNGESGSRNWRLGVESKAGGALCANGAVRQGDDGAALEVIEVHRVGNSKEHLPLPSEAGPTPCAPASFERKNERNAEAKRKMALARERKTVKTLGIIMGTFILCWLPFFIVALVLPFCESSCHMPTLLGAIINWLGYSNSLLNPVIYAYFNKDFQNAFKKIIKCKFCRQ
HTR1E antagonist = blocks the human 5-HT1E serotonin receptor. P28566. CHO 5-HT1E Ga15 NFAT-bla reporter, FRET, antagonist. inhibition, % at 6 µM. actives 0.99% (n = 65,000). AID 571;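 active = inhibition above a set limit, the mean inhibition across every tested compound plus 3 SD, cut at about 29% in these data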;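 note: signal is the 460 over 535 nm emission ratio of beta-lactamase substrate; 0% = agonist plus DMSO wells and 100% = wells without agonist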
S1P3 agonist = activates the human S1P3 receptor | Q99500 | S1P3 NFAT-BLA reporter cells, agonism, FRET ratio; relative to 1 µM S1P, basal subtracted | activation, % at 4.5 µM | actives 0.1% (n = 60,000) | AID 373;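 active = activation above the screen-wide mean plus 3 SD, cut at about 4.5% in these data, passing the limit was not always enough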
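Material: Human S1P3 NFAT-BLA reporter CHO cells | Incubation: Overnight plating, 4 h compound 37 °C, 2 h substrate RT | Signal: FRET β-lactamase substrate fluorescence, excitation 405 nm, 460/535 nm emission ratio, background-subtracted | Compound: 4.5 µM final, single dose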
S1P1 ag-PAM = agonists and agonism potentiators of human S1P1 receptor. P21453. S1P1 CRE-bla cells, forskolin, beta-lactamase FRET, potentiator mode; S1P1 agonist co-added at EC20, 2 nM; 100% = saturating reference agonist, 0% = basal. actives 0.57% (n = 56,000). activation, % at 9.5 µM. AID 449;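 active = activation above a cutoff set at the mean activation of all tested compounds plus 3 SD, cut at about 54% in these data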;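 note: forskolin at 4 µM as EC80 and the EC20 agonist is SEW2871; 100% = SEW2871 at its EC100 plus forskolin at EC80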
HTR1A agonist = 5-HT1a (human) receptor agonism; P08908; actives 0.56% (n = 65,000); activation, % at 10 µM; AID 567; CHO 5-HT1a Ga15 NFAT-bla reporter, FRET ratio; 0% basal, 100% maximal reference agonist;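 active = activation above the screen-wide mean activation plus 3 SD, cut at about 19% in these data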;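 note: 0% = DMSO wells and 100% = 5-CT at EC100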
HTR1E agonist = agonists of human 5-HT1E serotonin receptor; P28566; CHO 5-HT1E Ga15 NFAT-bla reporter, FRET; 0% DMSO wells, 100% control agonist wells; activation, % at 6 µM; actives 0.69% (n = 65,000); AID 574;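 active = activation above a set limit, the screen-wide mean activation plus 3 SD, cut at about 8.5% in these data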;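 note: 100% = positive control agonist at 1 µM giving full maximal response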
The depositor's hits bear a star. Sampled rows, rich in hits. Any-hit rate of the full collection: about 3%.

For Nc1nc(-c2ccccc2)cc(-c2ccccc2O)n1 the results were 5-HT1A blocker 57*, HTR1E antagonist -3, S1P3 agonist 0, S1P1 ag-PAM -39, HTR1A agonist -1 and HTR1E agonist 0.
COCCn1c(=O)[nH]c2cc(C(=O)NCCCN3CCN(c4ccc(F)cc4)CC3)ccc2c1=O was read as 5-HT1A blocker 32, HTR1E antagonist 5, HTR1A agonist 7 and HTR1E agonist 0.
Screening c1csc(-c2csc3nc(CN4CCOCC4)nc(NCc4ccc5c(c4)OCO5)c23)c1 returned 5-HT1A blocker 52*, HTR1E antagonist 7, S1P3 agonist -1, S1P1 ag-PAM 6, HTR1A agonist -1 and HTR1E agonist 0.
COc1ccc2c(c1)c(CCN1C(=O)c3ccccc3C1=O)cn2C(=O)c1ccco1 was read as 5-HT1A blocker 8, HTR1E antagonist 7, S1P3 agonist -1, S1P1 ag-PAM -6, HTR1A agonist 0 and HTR1E agonist 0.
`C=CCc1ccccc1OCC(O)CN1CCN(c2ccc(OC)cc2)CC1` (centres undefined) gave 5-HT1A blocker 81*, HTR1E antagonist 11, S1P3 agonist 0, S1P1 ag-PAM -36, HTR1A agonist -1 and HTR1E agonist 0.
`COCCN(C(=O)c1ccccc1)c1nnc(-c2cccnc2)s1` gave 5-HT1A blocker -1, HTR1E antagonist -7, S1P3 agonist 0, S1P1 ag-PAM 62*, HTR1A agonist -3 and HTR1E agonist 0.
COc1ccc2c(c1)N(C(=O)CSc1n[nH]c(C)n1)C(C)(C)C=C2C was read as 5-HT1A blocker 3, HTR1E antagonist 5, S1P3 agonist -1, S1P1 ag-PAM 1, HTR1A agonist -2 and HTR1E agonist 0.
Screening ONC(=Nc1ccccc1)C(=Nc1ccccc1)NO returned HTR1E antagonist 16, S1P3 agonist -4, S1P1 ag-PAM 11, HTR1A agonist -1 and HTR1E agonist -1.
Screening CCN1C(=O)NC2C1N(S(C)(=O)=O)CCN2S(C)(=O)=O (centres undefined) returned 5-HT1A blocker -5, HTR1E antagonist 3, S1P3 agonist -1, S1P1 ag-PAM -8, HTR1A agonist 1 and HTR1E agonist 0.
`CCn1c2ccccc2c2nnc(SCC(=O)c3ccccc3)nc21` gave 5-HT1A blocker -13, HTR1E antagonist 31*, S1P3 agonist 0, S1P1 ag-PAM -70, HTR1A agonist 3 and HTR1E agonist -1.
`Cc1ccc(-c2nnn(CC(=O)N(Cc3cccs3)C(C(=O)NC3CCCC3)c3ccco3)n2)o1` (centres undefined) gave 5-HT1A blocker 17, HTR1E antagonist 17, S1P3 agonist -1, S1P1 ag-PAM 25, HTR1A agonist 2 and HTR1E agonist 1.
Screening COc1cc(-c2nnc3sc(-c4cccs4)nn23)cc(OC)c1OC returned 5-HT1A blocker -20, HTR1E antagonist 38*, S1P3 agonist 1, S1P1 ag-PAM -3, HTR1A agonist 5 and HTR1E agonist 0.
For COc1ccc(NC(=O)CN(C)S(=O)(=O)c2ccc3c(c2)OCCO3)c2ncccc12 the results were 5-HT1A blocker -6, HTR1E antagonist -13, S1P3 agonist 0, S1P1 ag-PAM -8, HTR1A agonist 2 and HTR1E agonist 0.
For COCCCNC(=O)c1c(N)n(-c2cccc(S(N)(=O)=O)c2)c2nc3ccccc3nc12 the results were 5-HT1A blocker -25, HTR1E antagonist -2, S1P3 agonist 1, S1P1 ag-PAM -14, HTR1A agonist 6 and HTR1E agonist 3.
For COCCCNC(=O)C12CCC(C)(C(=O)C1)C2(C)C (centres undefined) the results were 5-HT1A blocker 5, HTR1E antagonist 2, S1P3 agonist 0, HTR1A agonist -1 and HTR1E agonist 1.
For CCNc1nc2c(c(=O)n(C)c(=O)n2C)n1Cc1ccc(Cl)cc1 the results were 5-HT1A blocker 6, HTR1E antagonist 14, S1P3 agonist -2, S1P1 ag-PAM 61*, HTR1A agonist 14 and HTR1E agonist 1.
CCCc1nc(N)c(C#N)c(N)c1C#N was read as 5-HT1A blocker -9, HTR1E antagonist 29*, S1P3 agonist 0, S1P1 ag-PAM -96, HTR1A agonist -2 and HTR1E agonist 0.
For Cc1cc(OCC(=O)c2ccc(F)cc2)ccc1N1C(=O)CCC1=O the results were 5-HT1A blocker -12, HTR1E antagonist 6, S1P3 agonist 0, S1P1 ag-PAM 14, HTR1A agonist 0 and HTR1E agonist 1.
CC(=O)C1=C(C)NC(SCC(=O)c2cc(Cl)ccc2Cl)=C(C#N)C1c1ccco1 (centres undefined) was read as 5-HT1A blocker 33, HTR1E antagonist 31*, S1P3 agonist -2, S1P1 ag-PAM 52, HTR1A agonist -3 and HTR1E agonist 0.
For CCCNC(=O)c1c(N)n(-c2cccc(OC)c2)c2nc3ccccc3nc12 the results were 5-HT1A blocker -26, HTR1E antagonist -11, S1P3 agonist 2, S1P1 ag-PAM -151, HTR1A agonist 42* and HTR1E agonist 8.7*.
Screening CCC(=O)Nc1cc(C)c(NC(=O)c2ccco2)cn1 returned 5-HT1A blocker 3, HTR1E antagonist 1, HTR1A agonist 1 and HTR1E agonist 0.
`O=C(Nc1cccc(-c2nc3ccccc3[nH]2)c1)c1cccc(NC(=O)c2ccco2)c1` gave 5-HT1A blocker 33, HTR1E antagonist 43*, S1P3 agonist 0, S1P1 ag-PAM 3, HTR1A agonist 2 and HTR1E agonist 0.
Screening O=C(CSc1nnc(-c2ccccn2)n1Cc1ccccc1)N1CCCC1 returned 5-HT1A blocker -7, HTR1E antagonist 6, S1P3 agonist -2, S1P1 ag-PAM -11, HTR1A agonist -3 and HTR1E agonist 0.
Screening Cc1ccnc(NC(=O)C2CCC(CNc3c(N4CCCC4)c(=O)c3=O)CC2)c1 (centres undefined) returned 5-HT1A blocker 10, HTR1E antagonist -1, S1P3 agonist -1, S1P1 ag-PAM -13, HTR1A agonist -1 and HTR1E agonist 0.
COc1ccc(-c2nc(-c3cccc(C(F)(F)F)c3)no2)cc1OC was read as 5-HT1A blocker -2, HTR1E antagonist 11, S1P3 agonist -2, S1P1 ag-PAM 75*, HTR1A agonist 1 and HTR1E agonist 0.
Screening COC(=O)C1=C(N)Oc2cc(C)n(CCN3CCOCC3)c(=O)c2C1c1cccnc1 (centres undefined) returned 5-HT1A blocker 16, HTR1E antagonist 2, S1P3 agonist -1, S1P1 ag-PAM 14, HTR1A agonist 8 and HTR1E agonist 0.
OC(CN1CCN(c2ccccc2)CC1)c1ccc2c(c1)CCN2 (centres undefined) was read as 5-HT1A blocker 4, HTR1E antagonist -1, S1P3 agonist -1, S1P1 ag-PAM -26, HTR1A agonist 7 and HTR1E agonist 0.
